# High-throughput results deposited in PubChem BioAssay by several laboratories.
# Beta cell apopt: inhibitors of cytokine-induced beta cell apoptosis, primary screen, luminescence. INS-1E cytokine-induced death, ATP luminescence, 48 h; percent of positive-control rescue, neutral wells zero. hit rate 0.8% among 300,000. protection from apoptosis, % (concentration not given with the values). AID 435005, 2010;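 active = Every replicate reaches about 75%, or at least half do and their mean reaches it too, limit read from the data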;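 note: 0% = cytokine-treated negative control wells and 100% = positive control rescue; higher means more ATP so stronger rescue from cytokine killing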
# CSC inhib: cancer stem cell viability inhibitors, primary screen, luminescence; hit rate 1.1% among 300,000; AID 2717, 2010; inhibition, % at 7.5 µM; cancer stem cell-like cells viability; in the data active = inhibition above about 75%; tested in HMLE shEcad cells
# Lmaj promast: Leishmania major promastigote growth inhibition, primary screen; Leishmania major promastigotes, resazurin fluorescence viability; inhibition, % at 10 µM; hit rate 9% among 200,000; in the data active = inhibition above about 50%;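 note: promastigotes grown with compound for 44 hours at 28 °C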
# SKKanGAS inh: S. pyogenes SKKanGAS growth inhibitors in kanamycin, primary screen, streptokinase expression inhibitor project, SKKanGAS strain, BacTiter-Glo luminescence | 6 h | inhibition, % at 7.5 µM | AID 1662, 2009 | hit rate 1.3% among 300,000;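 active = mean replicate score, as percent of positive control median, at least 50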;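 note: strain carries kanamycin resistance gene driven by streptokinase promoter and grows in 40 µg/ml kanamycin; loss of luminescence reflects streptokinase promoter inhibition or plain growth inhibition; 0% = median of DMSO wells and 100% = positive control at its reference dose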
# T cruzi inh: inhibitors of intracellular T. cruzi growth, primary screen, luminescence, NIH3T3 host cells; inhibition, % (concentration not given with the values); hit rate 1.4% among 300,000; T. cruzi beta-gal in NIH3T3, 90 h; AID 1885, 2009;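 active = mean inhibition across valid replicates above about 55%, limit read from the data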;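 note: signal also drops with host cell toxicity which is not excluded here; 0% = plate median of DMSO wells and 100% = zero luminescence signal; higher percent means less beta-gal luminescence so fewer parasites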
#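 System: mouse NIH/3T3 fibroblasts infected with β-gal-expressing T. cruzi Tulahuen C4 / Input: NIH/3T3 cells, 5,000 per well / Buffer or medium: Low-serum DMEM with 2% FBS / Probe or stimulus: 5000 reporter trypomastigotes per well / Schedule: ≥90 h infection period, 3 h prior cell attachment / Measured by: GalScreen luminescence, 60 min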
# Mdm2 MdmX PPI: inhibitors of human Mdm2-MdmX association, primary screen, cell-based, luminescence, split luciferase, SaOS-2, uHTS | Protein Mdm4 (Homo sapiens) + E3 ubiquitin-protein ligase Mdm2 (Homo sapiens), … | SaOS-2 split-luciferase Mdm2/MdmX complementation | inhibition, % at 8 µM | hit rate 3% among 330,000;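 active = inhibition of at least 50% at 8 µM in the primary screen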
# Lmaj promast 1uM: Leishmania major promastigote growth inhibition, confirmation, 1 µM repeat of primary hits. AID 1258, 2008. L. major promastigote growth, resazurin fluorescence, 48 h. inhibition, % at 1 µM. shares compounds with Lmaj promast. hit rate 13% among 1,100;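 active = inhibition above about 50% in both repeat tests, limit read from the data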
# Numbers without * were called inactive; . = no result given. An excerpt weighted towards active compounds, which were near 9.4% of everything screened.
SMILES,Beta cell apopt,CSC inhib,Lmaj promast,SKKanGAS inh,T cruzi inh,Mdm2 MdmX PPI,Lmaj promast 1uM
O=C(NCc1ccncc1)C(=O)Nc1nc(C23CC4CC(CC(C4)C2)C3)cs1,2,-5,51*,6,-1,22,18
Cc1cc(Cl)ccc1NC(=O)CN1C(=O)NC2(CCCc3ccccc32)C1=O (stereo not given),-3,.,.,-6,2,4,.
COc1ccc(C(N)CCc2ccc(C)o2)cc1 (stereo not given),-4,5,54*,-1,10,25,-15
CC(=O)C1=NN(c2ccccc2)C(c2cccs2)N1c1ccc(N(C)C)cc1 (stereo not given),103*,2,96*,-1,55*,25,-8
O=C(Nc1cc([N+](=O)[O-])ccc1F)C1CCN(S(=O)(=O)c2cccs2)CC1,-1,-6,.,.,.,-9,.
CCC(C)Nc1nc2c(c(=O)n(C)c(=O)n2C)n1Cc1cccc(C)c1 (stereo not given),-3,-11,83*,1,5,25,-7
CCNC(=O)OCCC12CC3CC(CC(C3)C1)C2,-2,1,86*,.,.,.,-11
CCC1(C)Cc2c(sc(NC(=S)NC(=O)c3ccccc3)c2C#N)CO1 (stereo not given),11,44,-2,19,-5,-1,.
Cc1cccc(Nc2nc(N3CCN(C)CC3)nc(N)c2[N+](=O)[O-])c1,7,5,96*,-1,27,-11,-3
Cc1cccc(C)c1-n1nnnc1C1(Nc2ccccc2)CCCCC1,6,6,100*,-8,27,22,-11
O=C1C2ON(c3ccc(Br)cc3)C(c3cccnc3)C2C(=O)N1C1CCCCC1 (stereo not given),3,-4,85*,-3,34,14,72*
N=c1c2c(n(Cc3ccccc3)c3c1CCC3)CCC2,36,-4,100*,4,47,34,94*
COc1cnc(-c2ccccn2)nc1Oc1cccc(C(F)(F)F)c1,26,-4,.,38,-2,19,.
COc1cccc(OCC(=O)Nc2ccccc2NC(C)=O)c1,-1,-19,-1,-24,-3,10,.
O=[N+]([O-])c1ccc(O)c2ncccc12,97*,82*,96*,44,74*,46,2
CC(CCc1ccc(O)cc1)N(C)CCc1ccccc1 (stereo not given),2,-9,94*,0,50,-12,26
CCCNC(=O)c1ccc2c(c1)C1C3CCC(C3)C1C(c1ccccc1)N2 (stereo not given),2,18,81*,6,11,25,3
CCOc1ccccc1CNCc1ccc(F)cc1,0,10,54*,3,-8,3,-8
Cc1cc(Br)ccc1SCC(=O)OCC(=O)NC1CCCC1,-3,4,-5,1,-14,6,.
Cc1ccc(Cn2ccc(NC(=O)c3cc(-c4ccc(F)cc4)on3)n2)cc1,-5,-14,40,0,-8,8,.
Cc1c(C(N)=O)c(-c2ccccc2)nn1-c1ccccc1,-4,-8,-2,-7,-24,9,.
Cc1cccc(/C=C2\Sc3ccc(C(=O)N4CCCCC4)cc3N(C)C2=O)c1,11,48,.,2,12,45,.
COc1ccc2[nH]c(C(=O)N/N=C/c3ccccc3OC)cc2c1,1,37,.,-4,-8,7,.
Cc1ccc(S(=O)(=O)NC(C)(C)CSc2nnc(Nc3ccccc3)s2)cc1,1,23,100*,9,18,36,-6
Cn1c(=O)cc(SCC(=O)Nc2ccccn2)c2ccccc21,-9,9,-2,-13,-7,48,.
O=C(CN(Cc1ccccc1)S(=O)(=O)c1ccc2c(c1)OCCO2)N/N=C/c1ccc(F)cc1,-5,-11,8,2,22,20,.
Cc1ccc2nc(N(CCCN(C)C)C(=O)CCc3ccccc3)sc2c1,0,5,66*,3,45,.,-16
Cc1[nH]c2c(Cl)cccc2c(=O)c1CN1CCCC1,-3,-11,100*,-1,49,16,93*
